# Bioassay records deposited in PubChem BioAssay by Johns Hopkins Ion Channel Center.
# RGS4 inh: inhibitors of human RGS4; HEK293 M3R/RGS4 inducible, Fluo-4 calcium flux; stronger effect = higher value; triggered by carbachol at its EC20; P49798; 0.45% of 310,000 active; AID 463165; B-score at 10 µM;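 active = B-score, a plate-corrected calcium signal, over three deviations above library mean, with baseline fluorescence within five deviations of library mean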;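 also: RGS4 expression induced by doxycycline in cells with stable M3 receptor; B-score is computed from the integrated fluorescence ratio over baseline after carbachol; higher B-score means a larger calcium signal and so more RGS4 inhibition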
# Target sequence (P49798 whole entry, looked up): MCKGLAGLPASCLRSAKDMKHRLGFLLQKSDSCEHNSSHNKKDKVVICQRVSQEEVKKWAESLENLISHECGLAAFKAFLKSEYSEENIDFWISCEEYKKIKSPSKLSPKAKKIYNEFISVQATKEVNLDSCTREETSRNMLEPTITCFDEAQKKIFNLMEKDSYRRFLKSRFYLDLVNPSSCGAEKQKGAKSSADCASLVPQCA
# MrgX1 ag: human MrgX1 receptor agonism, primary screen; Q96LB2; MrgX1-HEK293 cells, Fluo-4 calcium fluorescence, agonist mode; stronger effect = higher value; B-score at 10 µM; 0.44% of 310,000 active;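 active = calcium response B-score plate-corrected fluorescence ratio at least 3 library SD, with starting fluorescence B-score inside 5 SD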
#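 Assay system: stable human MrgX1 HEK293 cell line. Quantity: 15,000 cells per well. Schedule: cells plated overnight, dye loaded 0.5 h 37 °C, 0.5 h room temperature. Detection: Fluo-4 NW calcium-flux fluorescence, kinetic read. Read-out basis: peak-minus-minimum fluorescence over baseline, converted to B scores. Control set: positive and negative control wells on each plate.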
# MrgX1 antag: blocks BAM8-22 activation of human MrgX1 receptor | Q96LB2 | MRGX1-HEK293 calcium flux, Fluo-4, BAM8-22 antagonism; stronger effect = lower value | B-score at 10 µM | 1.3% of 310,000 active | AID 588676;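 active = calcium-response B-score plate-corrected more than 3 library SD below zero, starting fluorescence within 5 deviations, no agonist response on first addition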;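 also: peak minus trough fluorescence over baseline after final BAM8-22 challenge near maximal dose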
# MrgX1 PAM: human MrgX1 positive allosteric modulation, primary screen; 0.63% of 310,000 active; AID 588675; MrgX1-HEK293, Fluo-4 calcium flux, FDSS; stronger effect = higher value; Q96LB2; B-score at 10 µM;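 active = plate-corrected calcium response at least 3 library SD above typical, normal starting fluorescence, not activating the receptor alone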;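 also: compound read alongside a low EC10 to EC30 dose of BAM8-22 agonist; peak minus trough fluorescence over baseline measured at the second addition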
# RGS4 pot: potentiators or activators of RGS4. AID 463111. 0.92% of 310,000 active. HEK293 M3R/inducible RGS4, carbachol calcium flux Fluo4; stronger effect = lower value. B-score at 10 µM;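 active = B-score of the integrated calcium signal more than 4 SD below the library mean, with starting fluorescence not abnormally high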;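 also: negative B-score means reduced calcium response which marks RGS4 activation or potentiation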
#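 Assay system: HEK293 FlpIn-TREx cells, stable M3R, doxycycline-inducible RGS4 / Probe or stimulus: carbachol, ECmax concentration / Times: overnight RGS4 induction, 30 min dye load 37 °C, 20 min compound RT / Signal: kinetic calcium fluorescence imaging with Fluo4-AM dye, 2 µM / Measure: Agonist-evoked peak-minus-minimum fluorescence over baseline, integrated ratio, B score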
# An asterisk follows results filed as active; i = inactive; / = not tested or not shown. Compounds with a hit are over-represented: about 3.5% of the library has one in this group of screens.
SMILES,RGS4 inh,MrgX1 ag,MrgX1 antag,MrgX1 PAM,RGS4 pot
NNC(=O)c1nc(-c2ccccc2)cc(-c2ccccc2)n1,i,i,i,i,i
CCN(CC)CCN1c2ccccc2Sc2ccc3ccccc3c21,i,i,i,i,-7.5*
CC(C)(C)c1cc(CCC(=O)NN)cc(C(C)(C)C)c1O,i,i,i,i,i
CC(C)CCN(C(=S)Nc1cccc(F)c1)C(C)c1cccs1 (configuration not stated),i,i,i,10*,i
CCCn1c(=O)c(Br)cn(-c2ccccc2C)c1=O,i,i,i,i,i
Cc1ccc(C)c(C(=O)COC(=O)C(C)N2C(=O)C3C4CCC(C4)C3C2=O)c1 (configuration not stated),i,i,i,i,i
NS(=O)(=O)c1ccc(CCNC(=S)NC2CCCCC2)cc1,i,i,i,i,i
O=C(O)c1cc(-c2ccc(-c3c(-c4ccc5c(c4)OCO5)noc3-c3ccsc3)cc2)nc2ccccc12,i,i,i,i,-11*
CC(C)c1ccc(NS(=O)(=O)c2ccc(N3C(=O)CCC3=O)cc2)cc1,i,i,i,i,i
CNC(=S)Nc1cc(C)ccc1OC(F)F,i,i,i,i,i
O=C(CCc1nnc(CCCCc2ccccc2)o1)NCCN1CCOC1=O,i,i,-5.3*,i,i
NC(=S)Nc1cccc2cc3ccccc3cc12,i,i,i,i,i
Cc1ccc(N(C(=O)Cc2cccs2)C(C(=O)NC2CCCCC2)c2ccccn2)cc1C (configuration not stated),i,i,i,10*,i
CCCC(=O)Nc1nnc(S(=O)(=O)N(CC(C)C)c2ccccc2)s1,i,i,i,i,i
C#CCOCCOCCOCCNc1nc(N2CCN(C(=O)CCCCCCCCCCNC(=O)[C@H](CCCCN)n3cc(C)nn3)CC2)nc(N2CCN(C(=O)CCCCCCCCCCNC(=O)[C@H](CCCN=C(N)N)n3cc(C[C@@H](C)CC)nn3)CC2)n1,/,104*,i,i,/
c1cncc(CNc2nc(-c3cccnc3)nc3ccccc23)c1,i,i,i,i,i
CCOC(=O)c1c(C)[nH]c(C)c1C(=O)CSc1nc2ccccc2c(=O)n1-c1ccc(C)cc1,i,i,i,i,-7.2*
O=C(O)c1ccccc1N/N=C/c1cc(Br)cc(Br)c1O,i,i,-6.4*,i,i
COc1ccc(-c2noc(N3CCCC(C(=O)Nc4ccccc4F)C3)n2)cc1 (configuration not stated),i,i,i,i,i
CCc1ccc2nc(N(CCCN(C)C)C(=O)c3ccc(S(=O)(=O)N4CCCC4)cc3)sc2c1,i,i,i,i,-11*
Cc1nn(-c2cc(C(F)(F)F)ccc2Cl)c2nc(C(Cl)(Cl)Cl)[nH]c(=O)c12,i,43*,i,i,i
CCCCNc1c(-c2ccc(SC(C)CC)cc2)nc2ccccn12 (configuration not stated),i,i,i,i,-7.5*
COc1ccccc1/C=C(/C(=O)OCC(=O)N(C)Cc1ccccc1)c1ccccc1,i,i,i,i,i
N=c1c2c(-c3ccccc3)c(-c3ccccc3)n(Cc3ccco3)c2ncn1Cc1ccco1,i,i,-8.1*,i,-7*
O=S(=O)(N/N=C1/CC(c2ccccc2)Oc2ccccc21)c1ccc(Br)cc1 (configuration not stated),i,i,-6.7*,i,i
CCCn1ncc(CN2CCN(Cc3ccc(C)o3)C(CCO)C2)c1C (configuration not stated),i,i,i,i,i
COc1ccc(CN(C(=O)c2cc3ccccc3oc2=O)C2CCCC2)cc1,i,i,-5*,i,i
O=[N+]([O-])c1ccc(Oc2ccc(S(=O)(=O)N3CCOCC3)cn2)cc1,i,i,-8*,i,i
OCC1CCCC(n2cnc3c(=S)nc[nH]c32)O1 (configuration not stated),i,i,i,i,i
COc1cc(/C=C2/C(C)=C(C#N)c3nc(N)c(C#N)c(C)c32)ccc1OCC(=O)O,i,i,i,i,i
